Activity calls are given as the source filed them.
What was measured:
Format in all cases: cell-based
[1] = biological target: T1, Antigen-presenting glycoprotein CD1d (Homo sapiens) (UniProt P15813); test: Induction of CD1D-mediated IL-13 production in human iNKT cells expressing CD4 at 25 to 400 nM after 18 hrs by ELISA
T1 sequence (whole entry): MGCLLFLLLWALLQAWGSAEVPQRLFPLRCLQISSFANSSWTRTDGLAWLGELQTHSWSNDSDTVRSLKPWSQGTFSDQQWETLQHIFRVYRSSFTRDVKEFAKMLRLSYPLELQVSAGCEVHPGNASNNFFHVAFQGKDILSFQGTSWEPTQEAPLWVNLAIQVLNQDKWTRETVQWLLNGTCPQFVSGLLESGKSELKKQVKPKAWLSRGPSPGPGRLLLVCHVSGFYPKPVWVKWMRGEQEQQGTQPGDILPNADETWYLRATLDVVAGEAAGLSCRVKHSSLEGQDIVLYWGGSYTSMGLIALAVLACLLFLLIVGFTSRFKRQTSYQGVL
In short: (§1)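 CD4⁺ human iNKT clone HDD11 with CD1d-transfected HeLa cells as APC, in RPMI-1640 plus 10% FBS. 2.5 × 10⁴ HeLa cells were pulsed with glycolipid for 18 h at 37 °C, washed, then given fresh glycolipid-free medium with 2.5 × 10⁴ iNKT cells. Supernatants were taken after a further 18 h at 37 °C, and cytokine was measured by capture ELISA.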

[2] = biological target: T1, Antigen-presenting glycoprotein CD1d (Homo sapiens); test: Induction of CD1D-mediated IL-4 production in human iNKT cells expressing CD4 at 25 to 400 nM after 18 hrs by ELISA; in short: as §1
[3] = biological target: T1, Antigen-presenting glycoprotein CD1d (Homo sapiens); test: Induction of CD1D-mediated IL-13 production in human iNKT cells expressing CD4 at 400 nM after 18 hrs by ELISA; in short: as §1
[4] = biological target: T1, Antigen-presenting glycoprotein CD1d (Homo sapiens); test: Induction of CD1D-mediated IFN-gamma production in human iNKT cells expressing CD4 at 25 to 400 nM after 18 hrs by ELISA; in short: as §1
[5] = biological target: T1, Antigen-presenting glycoprotein CD1d (Homo sapiens); test: Induction of CD1D-mediated IFN-gamma production in human iNKT cells expressing CD4 at 25 nM after 18 hrs by ELISA; in short: as §1
[6] = biological target: T1, Antigen-presenting glycoprotein CD1d (Homo sapiens); test: Induction of CD1D-mediated IL-4 production in human iNKT cells expressing CD4 at 25 nM after 18 hrs by ELISA; in short: as §1
[7] = biological target: T1, Antigen-presenting glycoprotein CD1d (Homo sapiens); test: Induction of CD1D-mediated IL-13 production in human iNKT cells expressing CD4 at 25 nM after 18 hrs by ELISA; in short: as §1

Measured: Activity

CCCCCCCCCCCCCCCC[C@H](CO[C@H]1O[C@H](CO)[C@H](O)[C@H](O)[C@H]1O)NC(=O)CCCCCCCCCc1ccccc1
active: [1] | [2] | [3] | [4]

CCCCCCCCCCCCCCCCCCCCCCCCCC(=O)N[C@@H](CO[C@H]1O[C@H](CO)[C@H](O)[C@H](O)[C@H]1O)[C@H](O)[C@H](O)CCCCCCCCCCCCCC
active: [3]

CCCCCCCCCCCCCCC[C@H](O)[C@H](CO[C@H]1O[C@H](CO)[C@H](O)[C@H](O)[C@H]1O)NC(=O)CCCCCCCCCc1ccccc1
active: [5] | [3] | [6] | [7]

CCCCCCCCCCCCCCCCCCCCCCCCCC(=O)N[C@@H](CO[C@H]1O[C@H](CO)[C@H](O)[C@H](O)[C@H]1O)[C@@H](O)CCCCCCCCCCCCCCC
active: [5] | [3] | [6] | [7]

CCCCCCCCCCCCCCCCCCCCCCCCCC(=O)N[C@H](CCCCCCCCCCCCCCCC)CO[C@H]1O[C@H](CO)[C@H](O)[C@H](O)[C@H]1O
active: [5] | [3] | [6] | [7]

CCCCCCCCCCCCCC[C@H](O)[C@H](O)[C@H](CO[C@H]1O[C@H](CO)[C@H](O)[C@H](O)[C@H]1O)NC(=O)CCCCCc1ccccc1
active: [5] | [3] | [6] | [7]

CCCCCCCCCCCCCCCCCCCCCCCCCC(=O)N[C@@H](CO[C@H]1O[C@H](CO)[C@H](O)[C@H](O)[C@H]1O)[C@H](O)[C@H](O)CCCc1ccccc1
active: [1] | [2] | [3] | [4]

CCCCCCCCCCCCCCCCCCCCCCCCCC(=O)N[C@@H](CO[C@H]1O[C@H](CO)[C@H](O)[C@H](O)[C@H]1O)[C@H](O)[C@@H](O)CCCc1ccccc1
active: [5] | [3] | [6] | [7]

From ChEMBL document CHEMBL1156834, “Syntheses and biological activities of KRN7000 analogues having aromatic residues in the acyl and backbone chains with varying stereochemistry” (Bioorg Med Chem Lett, 2010)
